Results taken from ChEMBL document CHEMBL4680268, “Pharmacomodulations of the benzoyl-thiosemicarbazide scaffold reveal antimicrobial agents targeting d-alanyl-d-alanine ligase in bacterio” (Eur J Med Chem, 2020).
Converted amounts (≈) assume the structure as drawn. The source made the active and inactive calls. No cut-off for these calls is given here.

How the values were obtained:
[1] = tested on: Enterococcus faecalis; test: Inhibition of recombinant Enterococcus faecalis C-terminal His6-tagged DdlB expressed in Escherichia coli LMG194 assessed as residual activity using D-Ala as substrate at 100 uM preincubated with enzyme for 30 mins followed by substrate addition and measured after 20 mins by malachite green based colorimetric analysis relative to control; conditions: time 50.0 min
Procedure, shortened: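 Purified E. faecalis His-tagged DdlB (20 mg/L) preincubated 30 min at 30 °C with 100 µM compound and 500 µM ATP in 20 mM Tris-HCl pH 7.4, 10 mM MgCl₂, 10 mM KCl, 10% DMSO; 1 mM D-Ala added, 20 min at 30 °C. Phosphate detected with malachite green reagent, A650 after 25 min dark; residual activity versus no-inhibitor control, triplicate.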

[2] = tested on: Staphylococcus aureus; test: Antibacterial activity against Staphylococcus aureus ATCC 25923 assessed as reduction in bacterial growth incubated for 18 to 24 hrs by broth microdilution method; assay type: functional; conditions: time 18-24 hrs
[3] = tested on: Enterococcus faecalis; test: Antibacterial activity against Enterococcus faecalis ATCC 29212 assessed as reduction in bacterial growth incubated for 18 to 24 hrs by broth microdilution method; assay type: functional; conditions: time 18-24 hrs
[4] = Inhibition of recombinant Enterococcus faecalis C-terminal His6-tagged DdlB expressed in Escherichia coli LMG194 using D-Ala as substrate preincubated with enzyme for 30 mins followed by substrate addition and measured after 20 mins by malachite green based colorimetric analysis
Procedure, shortened: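 DdlB (20 mg/L) malachite green phosphate assay: enzyme, inhibitor and 500 µM ATP preincubated 30 min at 30 °C in Tris-HCl pH 7.4 buffer with MgCl₂, KCl and 10% DMSO, then 1 mM D-Ala for 20 min; A650 read. IC₅₀ from 11 concentrations, also run with 0.01% Triton X-100; mean ± SD of triplicates, n ≥ 2; EC₅₀ given where maximal inhibition stayed below 50%.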

[5] = tested on: Enterococcus faecalis; test: Antibacterial activity against vancomycin resistant Enterococcus faecalis BM4390 harboring VanB mutant with inactive Ddl and constitutive expression of D-Ala-D-Lac assessed as reduction in bacterial growth incubated for 18 to 24 hrs by broth microdilution method; assay type: functional; conditions: time 18-24 hrs
Procedure, shortened: (§1)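 Broth microdilution in cation-adjusted Mueller-Hinton broth per CLSI; inoculum 10⁶ bacteria/mL. Two-fold serial dilutions, compound in broth with 5% DMSO mixed 1:1 with bacterial suspension, giving 2.5% DMSO final. Top concentration 0.1, 0.4 or 0.8 mM depending on solubility. Incubated 18–24 h at 37 °C. MIC = lowest concentration preventing visible growth.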

[6] = tested on: Enterococcus faecalis; test: Antibacterial activity against vancomycin resistant Enterococcus faecalis JH2-2::C1 harboring constitutive expression of Ddl and vanB ligase assessed as reduction in bacterial growth incubated for 18 to 24 hrs by broth microdilution method; assay type: functional; conditions: time 18-24 hrs; procedure, shortened: as §1
[7] = tested on: Enterococcus faecalis; test: Antibacterial activity against vancomycin resistant Enterococcus faecalis BM4575 harboring VanE genotype, constitutive expression of Ddl and VanE D-Ala-D-Ser ligase assessed as reduction in bacterial growth incubated for 18 to 24 hrs by broth microdilution method; assay type: functional; conditions: time 18-24 hrs; procedure, shortened: as §1
[8] = tested on: Staphylococcus aureus; test: Antibacterial activity against methicillin resistant and vancomycin intermediate resistant Staphylococcus aureus MU50 assessed as reduction in bacterial growth incubated for 18 to 24 hrs by broth microdilution method; assay type: functional; conditions: time 18-24 hrs; procedure, shortened: as §1
[9] = tested on: Staphylococcus aureus; test: Antibacterial activity against methicillin and linezolid resistant Staphylococcus aureus NRS119 assessed as reduction in bacterial growth incubated for 18 to 24 hrs by broth microdilution method; assay type: functional; conditions: time 18-24 hrs; procedure, shortened: as §1
[10] = tested on: Staphylococcus aureus; test: Antibacterial activity against community-acquired methicillin and erythromycin resistant Staphylococcus aureus SA325 assessed as reduction in bacterial growth incubated for 18 to 24 hrs by broth microdilution method; assay type: functional; conditions: time 18-24 hrs; procedure, shortened: as §1
[11] = tested on: Staphylococcus aureus; test: Antibacterial activity against hospital-acquired methicillin/ciprofloxacin and moxifloxacin resistant Staphylococcus aureus SA481 assessed as reduction in bacterial growth incubated for 18 to 24 hrs by broth microdilution method; assay type: functional; conditions: time 18-24 hrs; procedure, shortened: as §1
[12] = tested on: Staphylococcus aureus; test: Antibacterial activity against hospital-acquired vancomycin resistant Staphylococcus aureus VRS-1 assessed as reduction in bacterial growth incubated for 18 to 24 hrs by broth microdilution method; assay type: functional; conditions: time 18-24 hrs; procedure, shortened: as §1
[13] = tested on: Klebsiella pneumoniae; test: Antibacterial activity against Klebsiella pneumoniae ATCC700603 assessed as reduction in bacterial growth incubated for 18 to 24 hrs by broth microdilution method; assay type: functional, organism-based; conditions: 700603, time 18-24 hrs
Procedure, shortened: (§2)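 Microdilution in cation-adjusted Mueller-Hinton broth per CLSI; two-fold compound series in CAMHB with 5% DMSO mixed 1:1 with bacterial suspension, giving 10⁶ bacteria/mL inoculum and 2.5% DMSO final. Top concentrations 0.1, 0.4 or 0.8 mM depending on solubility. Incubated 18–24 h at 37 °C; MIC read as lowest concentration preventing visible growth.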

[14] = tested on: Escherichia coli; test: Antibacterial activity against Escherichia coli ATCC 25922 assessed as reduction in bacterial growth incubated for 18 to 24 hrs by broth microdilution method; assay type: functional, organism-based; conditions: time 18-24 hrs; procedure, shortened: as §2
[15] = tested on: Pseudomonas aeruginosa; test: Antibacterial activity against Pseudomonas aeruginosa PAO1 assessed as reduction in bacterial growth incubated for 18 to 24 hrs by broth microdilution method; assay type: functional, organism-based; conditions: time 18-24 hrs; procedure, shortened: as §2

Compound: Clc1ccc(Nc2nnc(-c3ccccc3)s2)cc1Cl
- Activity [1]: > 100%
- MIC [2]: > 100 µM
- MIC [3]: > 100 µM

Compound: Fc1ccc2c(c1F)Oc1ccccc1-c1n[nH]c(=S)n1-2
- Activity [1]: > 100%
- MIC [2]: > 400 µM
- MIC [3]: > 400 µM

Compound: Oc1ccccc1-c1n[nH]c(=S)n1-c1ccc(F)c(F)c1
- Activity [1]: > 100%
- MIC [2]: > 400 µM
- MIC [3]: > 400 µM

Compound: COc1ccccc1C(=O)NNC(=S)Nc1ccc(Cl)c(Cl)c1
- Activity [1]: > 100%
- MIC [2]: > 100 µM
- MIC [3]: > 100 µM

Compound: O=C(NNC(=S)Nc1ccc(F)cc1)c1ccccc1O
- IC50 [4]: 890 nM
- MIC [2]: > 100 µM
- MIC [3]: 200 µM (≈ 61.1 µg/mL)
- MIC [5]: > 100 µM
- MIC [6]: > 100 µM
- MIC [7]: > 100 µM
- MIC [8]: > 100 µM
- MIC [9]: > 100 µM
- MIC [10]: > 100 µM
- MIC [11]: > 100 µM
- MIC [12]: > 100 µM
- Activity [13]: inactive
- Activity [14]: inactive
- Activity [15]: inactive

Compound: COc1ccc(O)c(C(=O)NNC(=S)Nc2ccccc2)c1
- IC50 [4]: 630 nM
- MIC [2]: > 100 µM
- MIC [3]: > 100 µM

Compound: Oc1ccccc1-c1n[nH]c(=S)n1-c1ccc(F)cc1
- IC50 [4]: 60000 nM
- MIC [2]: > 800 µM
- MIC [3]: > 800 µM

Compound: O=C(O)c1cn(C2CC2)c2cc(N3CCNCC3)c(F)cc2c1=O [CIPROFLOXACIN]
- MIC [11]: 770 µM (≈ 255 µg/mL)

Compound: CC(=O)NC[C@H]1CN(c2ccc(N3CCOCC3)c(F)c2)C(=O)O1 [LINEZOLID]
- MIC [8]: 3 µM (≈ 1.01 µg/mL)
- MIC [9]: 190 µM (≈ 64.1 µg/mL)

Compound: O=C(NNC(=S)Nc1ccc(F)c(F)c1F)c1ccccc1O
- IC50 [4]: 640 nM
- MIC [2]: 200 µM (≈ 68.3 µg/mL)
- MIC [3]: 200 µM (≈ 68.3 µg/mL)
- MIC [5]: > 400 µM
- MIC [6]: > 400 µM
- MIC [7]: 400 µM (≈ 137 µg/mL)
- MIC [8]: 400 µM (≈ 137 µg/mL)
- MIC [9]: 400 µM (≈ 137 µg/mL)
- MIC [10]: 400 µM (≈ 137 µg/mL)
- MIC [11]: 400 µM (≈ 137 µg/mL)
- MIC [12]: 400 µM (≈ 137 µg/mL)
- Activity [13]: inactive
- Activity [14]: inactive
- Activity [15]: inactive

Compound: O=C(NNC(=S)Nc1ccccc1)c1ccccc1O
- IC50 [4]: 740 nM
- MIC [2]: 800 µM (≈ 230 µg/mL)
- MIC [3]: > 800 µM
- MIC [5]: > 800 µM
- MIC [6]: > 800 µM
- MIC [7]: > 800 µM
- MIC [8]: 800 µM (≈ 230 µg/mL)
- MIC [9]: > 800 µM
- MIC [10]: 800 µM (≈ 230 µg/mL)
- MIC [11]: 800 µM (≈ 230 µg/mL)
- MIC [12]: 800 µM (≈ 230 µg/mL)
- Activity [13]: inactive
- Activity [14]: inactive
- Activity [15]: inactive

Compound: Nc1ccccc1-c1n[nH]c(=S)n1-c1ccccc1
- Activity [1]: > 100%
- MIC [2]: > 800 µM
- MIC [3]: > 800 µM

Compound: Oc1ccccc1NC(=S)Nc1ccc(Cl)c(Cl)c1
- Activity [1]: > 100%
- MIC [2]: 25 µM (≈ 7.83 µg/mL)
- MIC [3]: 50 µM (≈ 15.7 µg/mL)
- MIC [5]: 50 µM (≈ 15.7 µg/mL)
- MIC [6]: 50 µM (≈ 15.7 µg/mL)
- MIC [7]: 100 µM (≈ 31.3 µg/mL)
- MIC [8]: 50 µM (≈ 15.7 µg/mL)
- MIC [9]: 50 µM (≈ 15.7 µg/mL)
- MIC [10]: 50 µM (≈ 15.7 µg/mL)
- MIC [11]: 50 µM (≈ 15.7 µg/mL)
- MIC [12]: 100 µM (≈ 31.3 µg/mL)
- Activity [13]: inactive
- Activity [14]: inactive
- Activity [15]: inactive

Compound: Sc1nnc(-c2ccccc2)n1-c1ccccc1
- Activity [1]: > 100%
- MIC [2]: > 400 µM
- MIC [3]: > 400 µM

Compound: Nc1ccccc1C(=O)NNC(=S)Nc1ccccc1
- Activity [1]: > 100%
- MIC [2]: > 400 µM
- MIC [3]: > 400 µM

Compound: O=C(NNC(=S)Nc1ccc(C(F)(F)F)cc1)c1ccccc1O
- IC50 [4]: 630 nM
- MIC [2]: 50 µM (≈ 17.8 µg/mL)
- MIC [3]: 50 µM (≈ 17.8 µg/mL)
- MIC [5]: > 100 µM
- MIC [6]: 100 µM (≈ 35.5 µg/mL)
- MIC [7]: 100 µM (≈ 35.5 µg/mL)
- MIC [8]: 100 µM (≈ 35.5 µg/mL)
- MIC [9]: 100 µM (≈ 35.5 µg/mL)
- MIC [10]: 100 µM (≈ 35.5 µg/mL)
- MIC [11]: 100 µM (≈ 35.5 µg/mL)
- MIC [12]: 100 µM (≈ 35.5 µg/mL)
- Activity [13]: inactive
- Activity [14]: inactive
- Activity [15]: inactive

Compound: Oc1ccccc1-c1nnc(Nc2ccc(Cl)c(Cl)c2)s1
- Activity [1]: > 100%
- MIC [2]: > 100 µM
- MIC [3]: > 100 µM

Compound: CN[C@H](CC(C)C)C(=O)N[C@H]1C(=O)N[C@@H](CC(N)=O)C(=O)N[C@H]2C(=O)N[C@H]3C(=O)N[C@H](C(=O)N[C@H](C(=O)O)c4cc(O)cc(O)c4-c4cc3ccc4O)[C@H](O)c3ccc(c(Cl)c3)Oc3cc2cc(c3O[C@@H]2O[C@H](CO)[C@@H](O)[C@H](O)[C@H]2O[C@H]2C[C@](C)(N)[C@H](O)[C@H](C)O2)Oc2ccc(cc2Cl)[C@H]1O [VANCOMYCIN]
- MIC [5]: 700 µM (≈ 1010 µg/mL)
- MIC [6]: 350 µM (≈ 507 µg/mL)
- MIC [8]: 5 µM (≈ 7.25 µg/mL)
- MIC [9]: 0.7 µM (≈ 1.01 µg/mL)
- MIC [12]: > 175 µM

Compound: S=c1[nH]nc(-c2ccccc2)n1-c1ccc(Cl)c(Cl)c1
- Activity [1]: > 100%
- MIC [2]: > 100 µM
- MIC [3]: > 100 µM

Compound: Oc1ccccc1/N=C(/S)Nc1ccccc1
- Activity [1]: > 100%
- MIC [2]: > 800 µM
- MIC [3]: > 800 µM

Compound: Oc1ccccc1-c1nnc(S)n1-c1ccccc1
- Activity [1]: > 100%
- MIC [2]: > 800 µM
- MIC [3]: > 800 µM

Compound: O=C(NNC(=S)Nc1ccc(Cl)c(Cl)c1)c1ccccc1
- Activity [1]: > 100%
- MIC [2]: > 100 µM
- MIC [3]: > 100 µM

Compound: COc1ccc(O)c(-c2n[nH]c(=S)n2-c2ccccc2)c1
- Activity [1]: > 50%
- IC50 [4]: 133000 nM
- MIC [2]: > 800 µM
- MIC [3]: > 800 µM

Compound: COc1ccccc1-c1n[nH]c(=S)n1-c1ccc(Cl)c(Cl)c1
- Activity [1]: > 100%
- MIC [2]: > 400 µM
- MIC [3]: > 400 µM

Compound: Oc1ccccc1/C=N/NC(=S)Nc1ccccc1
- Activity [1]: > 50%
- IC50 [4]: 2600 nM
- MIC [2]: > 400 µM
- MIC [3]: > 400 µM

Compound: O=C(NNC(=S)Nc1ccc(F)c(F)c1)c1ccccc1O
- Activity [1]: > 50%
- IC50 [4]: 920 nM
- MIC [2]: 400 µM (≈ 129 µg/mL)
- MIC [3]: 400 µM (≈ 129 µg/mL)
- Activity [13]: inactive
- Activity [14]: inactive
- Activity [15]: inactive
